The record followed here is ChEMBL document CHEMBL1156601, “Aminomethylpiperazines as selective urotensin antagonists” (Bioorg Med Chem Lett, 2008).

Assay [1] can be described thus: Displacement of [125I]hU-2 from human recombinant urotensin receptor expressed in HEK293 cells. The class given is cell-based. Summed up:
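Radioligand binding with [125I]hU-II on membranes of HEK293 cells stably expressing recombinant human UT receptor. Ki given as the mean of at least two determinations (SD <±0.3 log units).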
(In general: Displacement assays read how much labelled ligand stays bound in the presence of the test substance.)

For assay [2], the target named is Kappa-type opioid receptor (Homo sapiens, UniProt P41145). The experiment in a line: Agonist activity at human kappa opioid receptor expressed in CHO-K1 cells by [35S]GTPgamma binding assay. Type of assay: functional, cell-based. Summed up: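 Human κ-opioid receptor, membranes from BacMam-transduced CHO-K1 cells. Agonism read as [35S]GTPγS binding, detected by LEADseeker SPA. EC50 reported from a single run or as the mean of two runs (SD <±0.3 log units).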

The nature of assay [3]: Antagonist activity at rat urotensin receptor in Sprague-Dawley rat thoracic aorta assessed as inhibition of urotensin-mediated contraction. The class given is functional. An outline of the steps:
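Isolated rat aortic rings were contracted via UT, and the test agent's inhibition of that contraction was measured. The value is reported as a Kb, the mean of two determinations ± SEM.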

The nature of assay [4]: Displacement of [125I]hU-2 from rat recombinant urotensin receptor expressed in HEK293 cells. Type of assay: cell-based.
Assay [5] is filed under the species Rattus norvegicus. The experiment in a line: Selectivity ratio of Kb for urotensin receptor in Sprague-Dawley rat thoracic aorta to Ki for rat recombinant urotensin receptor. The class given is tissue-based.

As a reminder, the Ki is the equilibrium dissociation constant of an inhibitor or competing ligand from its target. As usually defined, the EC50 is the concentration giving half of the maximal effect. A lower EC50 goes with greater potency. For orientation: Kb means the affinity of an antagonist, worked out from how it opposes an agonist.

Each structure is given as a SMILES string.

Sequence of Kappa-type opioid receptor (P41145 whole entry): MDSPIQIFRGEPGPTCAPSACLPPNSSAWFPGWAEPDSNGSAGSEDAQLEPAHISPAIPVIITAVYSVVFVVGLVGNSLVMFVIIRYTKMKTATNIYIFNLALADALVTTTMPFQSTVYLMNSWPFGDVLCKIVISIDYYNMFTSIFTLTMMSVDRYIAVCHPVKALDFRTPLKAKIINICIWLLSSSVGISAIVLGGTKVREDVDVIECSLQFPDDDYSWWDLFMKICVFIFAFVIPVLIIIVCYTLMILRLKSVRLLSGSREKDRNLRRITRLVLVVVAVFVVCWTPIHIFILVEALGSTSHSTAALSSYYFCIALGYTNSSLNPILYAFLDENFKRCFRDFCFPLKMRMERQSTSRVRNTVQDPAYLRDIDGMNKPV

For the compound `CN(CC(=O)N1CCN(S(=O)(=O)c2cccc(Cl)c2)CC1CN1CCCC1)c1ccc(Cl)c(Cl)c1` (configuration not stated), the Ki in assay [1] was found to be 160 nM. In addition, in assay [2], the midpoint of the response, the EC50, lay at 200 nM.
Consider `CN(CC(=O)N1CCN(S(=O)(=O)c2ccc(Cl)cc2)CC1CN1CCCC1)c1ccc(Cl)c(Cl)c1` (configuration not stated), for which the Ki in assay [1] came to 100 nM. Moreover, it took 790 nM to reach a half-maximal effect in assay [2] (EC50).
As to `CN(CC(=O)N1CCN(c2cccc(Cl)c2)CC1CN1CCCC1)c1ccc(Cl)c(Cl)c1` (configuration not stated), the Ki in assay [1] came to 63 nM. The midpoint of the response in assay [2], the EC50, lay at 4 nM.
On to `O=C(Cc1cccc2ccccc12)N1CCN(c2ccccc2)CC1CN1CCCC1` (configuration not stated), for which, in assay [1], the Ki is 320 nM. This compound also gave an EC50 in assay [2] of 1.6 nM.
In the case of `CN(CC(=O)N1CCN(c2ccccc2)CC1CN1CCCC1)c1ccc(Cl)c(Cl)c1` (configuration not stated), the Ki in assay [1] was found to be 250 nM. In assay [2], this compound yielded an EC50 of 1.3 nM.
Regarding `O=C(Cn1c(=O)oc2ccc(Cl)cc21)N1CCN(S(=O)(=O)c2ccccc2Br)CC1CN1CCCC1` (configuration not stated), in assay [1], the Ki was 8 nM. In assay [2], this compound showed an EC50 of 2000 nM. Also, the Kb in assay [3] is 52.8 nM.
With `CN(CC(=O)N1CCN(C(=O)c2ccc(C#N)cc2)CC1CN1CCCC1)c1ccc(Cl)c(Cl)c1` (configuration not stated), in assay [1], the Ki turned out to be 1300 nM. The EC50 in assay [2] is 3200 nM.
Take `O=C(Cn1c(=O)oc2ccccc21)N1CCN(c2ccccc2)CC1CN1CCCC1` (configuration not stated): the Ki in assay [1] was 130 nM. The same compound came in with an EC50 in assay [2] of 400 nM.
`CN(CC(=O)N1CCN(C(=O)c2ccncc2)CC1CN1CCCC1)c1ccc(Cl)c(Cl)c1` (configuration not stated): the Ki in assay [1] is 100 nM. In addition, in assay [2], a half-maximal response (EC50) required 630 nM.
As to `N#Cc1cccc(S(=O)(=O)N2CCN(C(=O)Cn3c(=O)oc4ccc(Cl)cc43)C(CN3CCCC3)C2)c1` (configuration not stated), the Ki in assay [1] turned out to be 10 nM. Besides, in assay [2], the midpoint of the response, the EC50, lay at 630 nM.
In the case of `O=C(Cn1c(=O)oc2ccccc21)N1CCN(S(=O)(=O)c2ccccc2)CC1CN1CCCC1` (configuration not stated), the Ki in assay [1] was determined as 500 nM. In assay [2], this compound showed an EC50 of 1000 nM.
Turning to `COc1ccc(S(=O)(=O)N2CCN(C(=O)Cn3c(=O)oc4ccc(Cl)cc43)C(CN3CCCC3)C2)c(Br)c1OC` (configuration not stated), the Ki in assay [1] is 1.6 nM; in assay [4] it was 10 nM. In addition, a half-maximal response in assay [2] (EC50) required 1300 nM. For the same compound, the Ratio in assay [5] is 1.4. Further, the Kb in assay [3] turned out to be 14.2 nM.
For the compound `O=C(Cn1c(C(F)(F)F)nc2ccccc21)N1CCN(c2ccccc2)CC1CN1CCCC1` (configuration not stated), the Ki in assay [1] amounted to 79 nM.
For `O=C(O)c1ccc(S(=O)(=O)N2CCN(C(=O)Cn3c(=O)oc4ccc(Cl)cc43)C(CN3CCCC3)C2)cc1O` (configuration not stated), the Ki in assay [1] stood at 13 nM; in assay [4], 8 nM. Also, in assay [2], the EC50 was 7900 nM. For the same compound, the Ratio in assay [5] was found to be 1.3. Besides, the Kb in assay [3] was 10 nM.
`CN(CC(=O)N1CCN(S(C)(=O)=O)CC1CN1CCCC1)c1ccc(Cl)c(Cl)c1` (configuration not stated): in assay [1], the Ki came to 100 nM. Moreover, in assay [2], the EC50 was determined as 3 nM.
In the case of `COc1ccc(C(=O)N2CCN(C(=O)CN(C)c3ccc(Cl)c(Cl)c3)C(CN3CCCC3)C2)cc1OC` (configuration not stated), in assay [1], the Ki was 400 nM. Also, the EC50 in assay [2] was above 10000 nM.
As to `O=C(Cn1c(=O)oc2ccc(Cl)cc21)N1CCN(S(=O)(=O)c2cccc(C(F)(F)F)c2)CC1CN1CCCC1` (configuration not stated), in assay [1], the Ki came out at 50 nM. Also, in assay [2], the response was half-maximal at 2000 nM (EC50).
Take `CN(CC(=O)N1CCN(S(=O)(=O)c2ccc(F)c(F)c2)CC1CN1CCCC1)c1ccc(Cl)c(Cl)c1` (configuration not stated): the Ki in assay [1] was 130 nM. Also, the response in assay [2] was half-maximal at 400 nM (EC50).
Consider `COc1ccc(Br)cc1S(=O)(=O)N1CCN(C(=O)Cn2c(=O)oc3ccc(Cl)cc32)C(CN2CCCC2)C1` (configuration not stated), for which the Ki in assay [1] came to 130 nM. This compound also had an EC50 in assay [2] of 790 nM.
Taken in the same sequence, the figures for `CN(CC(=O)N1CCN(C(=O)c2ccccc2)CC1CN1CCCC1)c1ccc(Cl)c(Cl)c1` (configuration not stated) were 200 nM and 7900 nM.
For `O=C(Cn1c(=O)oc2ccc(Cl)cc21)N1CCN(S(=O)(=O)c2ccccc2)CC1CN1CCCC1` (configuration not stated), in that order: 20 nM and 790 nM.
Taken in the same sequence, the figures for `COc1cccc(S(=O)(=O)N2CCN(C(=O)Cn3c(=O)oc4ccc(Cl)cc43)C(CN3CCCC3)C2)c1` (configuration not stated) were 25 nM and 320 nM.
In the case of `COc1ccc(S(=O)(=O)N2CCN(C(=O)Cn3c(=O)oc4ccc(Cl)cc43)C(CN3CCCC3)C2)cc1` (configuration not stated), in assay [1], the Ki is 25 nM. The compound further had an EC50 in assay [2] of 2000 nM.
On to `CN(CC(=O)N1CCN(C(=O)Nc2ccccc2)CC1CN1CCCC1)c1ccc(Cl)c(Cl)c1` (configuration not stated), for which the Ki in assay [1] is 790 nM. This compound came in with an EC50 in assay [2] of 4000 nM.
With `CN(CC(=O)N1CCN(C(=O)c2cccc(Cl)c2)CC1CN1CCCC1)c1ccc(Cl)c(Cl)c1` (configuration not stated), the Ki in assay [1] came out at 130 nM. Further, the EC50 in assay [2] is above 10000 nM.
Regarding `O=C(Cn1c(=O)oc2ccc(Cl)cc21)N1CCN(S(=O)(=O)c2cc(C(F)(F)F)ccc2Cl)CC1CN1CCCC1` (configuration not stated), in assay [1], the Ki was 13 nM. Also, the EC50 in assay [2] came out at 1000 nM.
On to `CC(=O)Nc1ccc(S(=O)(=O)N2CCN(C(=O)Cn3c(=O)oc4ccc(Cl)cc43)C(CN3CCCC3)C2)cc1` (configuration not stated), for which the Ki in assay [1] amounted to 2.5 nM; in assay [4] it was 4 nM. The EC50 in assay [2] is 1300 nM. The Ratio in assay [5] amounted to 3.3. Besides, the Kb in assay [3] was found to be 13.1 nM.
Turning to `CN(CC(=O)N1CCCCC1CN1CCCC1)c1ccc(Cl)c(Cl)c1` (configuration not stated), the Ki in assay [1] amounted to 500 nM. In assay [2], this compound showed an EC50 of 3 nM.
For the compound `CN(CC(=O)N1CCN(S(=O)(=O)c2ccccc2)CC1CN1CCCC1)c1ccc(Cl)c(Cl)c1` (configuration not stated), the Ki in assay [1] was found to be 20 nM. For the same compound, in assay [2], a half-maximal response (EC50) required 250 nM.
For `COc1ccc(S(=O)(=O)N2CCN(C(=O)Cn3c(=O)oc4ccc(Cl)cc43)C(CN3CCCC3)C2)cc1OC` (configuration not stated), in assay [1], the Ki turned out to be 13 nM. The compound further had an EC50 in assay [2] of 320 nM.
On to `O=C(O)c1ccc(S(=O)(=O)N2CCN(C(=O)Cn3c(=O)oc4ccc(Cl)cc43)C(CN3CCCC3)C2)cc1` (configuration not stated), for which the Ki in assay [1] was 25 nM; in assay [4], 32 nM. Also, the EC50 in assay [2] is 2000 nM. Further, in assay [5], the Ratio was found to be 2.6. In assay [3], the Kb came out at 81.8 nM.
Turning to `CN(CC(=O)N1CCN(c2ccc(F)c(F)c2)CC1CN1CCCC1)c1ccc(Cl)c(Cl)c1` (configuration not stated), the Ki in assay [1] turned out to be 100 nM. The compound further yielded an EC50 in assay [2] of 6.3 nM.
Regarding `COc1cccc(N2CCN(C(=O)CN(C)c3ccc(Cl)c(Cl)c3)C(CN3CCCC3)C2)c1` (configuration not stated), the Ki in assay [1] worked out at 50 nM. The EC50 in assay [2] was 3.2 nM.
As to `COc1cccc(S(=O)(=O)N2CCN(C(=O)CN(C)c3ccc(Cl)c(Cl)c3)C(CN3CCCC3)C2)c1` (configuration not stated), in assay [1], the Ki was 79 nM. The compound further returned an EC50 in assay [2] of 79 nM.
As to `O=C(Cc1csc2ccc(Cl)cc12)N1CCN(c2ccccc2)CC1CN1CCCC1` (configuration not stated), the Ki in assay [1] was 63 nM. Further, in assay [2], the EC50 came to 2 nM.
